Measurements as given in ChEMBL document CHEMBL3244113, “Antimycotic imidazoles. part 4. Synthesis and antifungal activity of ketoconazole, a new potent orally active broad-spectrum antifungal agent” (1979).
Active and inactive are the calls of the source. No cut-off for these calls is given here.

Legend:
Candida tropicalis [1] = test: Antifungal activity against Candida tropicalis assessed as growth inhibition in sabouraud broth after 14 days in presence of 10% inactivated bovine serum; format: functional
Method in brief: (§1)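 Broth dilution in Sabouraud broth, with or without 10% inactivated bovine serum, incubated 14 days. Read-out: concentration (µg/mL) giving complete or marked inhibition of growth. Tested in preliminary experiments.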

Candida albicans [2] = test: Antifungal activity against Candida albicans assessed as growth inhibition in sabouraud broth after 14 days in presence of 10% inactivated bovine serum; format: functional; method in brief: as §1
Aspergillus fumigatus [3] = test: Antifungal activity against Aspergillus fumigatus assessed as growth inhibition in sabouraud broth after 14 days in presence of 10% inactivated bovine serum; format: functional
Sporothrix schenckii [4] = test: Antifungal activity against Sporothrix schenckii assessed as growth inhibition in sabouraud broth after 14 days in presence of 10% inactivated bovine serum; format: functional; method in brief: as §1
Candida albicans [5] = test: Antifungal activity against Candida albicans B2630 infected in ovariectomized and hysterectomized Wistar rat vaginal candidosis model at 1.25 mg/kg, po for 14 days by prophylactic treatment; format: functional, organism-based; design: dose 1.25 mg/kg
Method in brief: (§2)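 Female Wistar rats (100 g) were ovariectomized and hysterectomized under thalamonal anaesthesia. From 3 weeks later, and weekly thereafter, each received oestradiol undecanoate 100 µg in sesame oil s.c. Pseudooestrus was confirmed by vaginal smear. Rats were infected intravaginally with 8×10^5 C. albicans B 2630 cells in 0.2 mL saline. Compound in PEG 200 was given daily by gavage from the day of infection. Vaginal swab smears were taken on days 7, 11 and 14. Read-out: negative animals/total.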

Candida albicans [6] = test: Antifungal activity against Candida albicans B2630 infected in ovariectomized and hysterectomized Wistar rat vaginal candidosis model at 2.5 mg/kg, po for 14 days by prophylactic treatment; format: functional, organism-based; design: dose 2.5 mg/kg; method in brief: as §2
Candida albicans [7] = test: Antifungal activity against Candida albicans B2630 infected in ovariectomized and hysterectomized Wistar rat vaginal candidosis model at 5 mg/kg, po for 14 days by prophylactic treatment; format: functional; method in brief: as §2
Candida albicans [8] = test: Antifungal activity against Candida albicans B2630 infected in ovariectomized and hysterectomized Wistar rat vaginal candidosis model at 2.5 mg/kg, po for 11 days by prophylactic treatment; format: functional, organism-based; design: dose 2.5 mg/kg
Candida albicans [9] = test: Antifungal activity against Candida albicans B2630 infected in ovariectomized and hysterectomized Wistar rat vaginal candidosis model at 5 mg/kg, po for 5 days by prophylactic treatment; format: functional, organism-based; design: dose 5 mg/kg
Candida albicans [10] = test: Antifungal activity against Candida albicans B2630 infected in guinea pig cutaneous candidosis model at 0.63 mg/kg, po for 14 days measured on day 21; format: functional, organism-based; design: dose 0.63 mg/kg
Method in brief: (§3)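 Guinea pig cutaneous candidosis. Compound dissolved in PEG 200, given by oral gavage once daily for 14 consecutive days; placebo group included. Read-out: ratio of infection-negative animals to total at day 21.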

Candida albicans [11] = test: Antifungal activity against Candida albicans B2630 infected in guinea pig cutaneous candidosis model at 2.5 mg/kg, po for 14 days measured on day 21; format: functional, organism-based; design: dose 2.5 mg/kg; method in brief: as §3
Candida albicans [12] = test: Antifungal activity against Candida albicans B2630 infected in guinea pig cutaneous candidosis model at 10 mg/kg, po for 14 days measured on day 21; format: functional, organism-based; design: dose 10 mg/kg; method in brief: as §3
Coccidioides immitis = test: Antifungal activity against Coccidioides immitis infected in mouse coccidioidomycosis model assessed as cell killing activity at 40 mg/kg, po od for 2.5 weeks relative to control; format: functional
Microsporum canis [13] = test: Antifungal activity against Microsporum canis assessed as growth inhibition in sabouraud broth after 14 days; format: functional; method in brief: as §1
[14] = system: Trichophyton mentagrophytes; test: Antifungal activity against Trichophyton mentagrophytes assessed as growth inhibition in sabouraud broth after 14 days; format: functional; method in brief: as §1
Trichophyton rubrum = test: Antifungal activity against Trichophyton rubrum assessed as growth inhibition in sabouraud broth after 14 days; format: functional; method in brief: as §1
Cryptococcus neoformans = test: Antifungal activity against Cryptococcus neoformans assessed as growth inhibition in sabouraud broth after 14 days; format: functional; method in brief: as §1
Candida tropicalis [15] = test: Antifungal activity against Candida tropicalis assessed as growth inhibition in sabouraud broth after 14 days; format: functional; method in brief: as §1
Candida albicans [16] = test: Antifungal activity against Candida albicans assessed as growth inhibition in sabouraud broth after 14 days; format: functional; method in brief: as §1
Aspergillus fumigatus [17] = test: Antifungal activity against Aspergillus fumigatus assessed as growth inhibition in sabouraud broth after 14 days; format: functional
Sporothrix schenckii [18] = test: Antifungal activity against Sporothrix schenckii assessed as growth inhibition in sabouraud broth after 14 days; format: functional; method in brief: as §1
Saprolegnia = test: Antifungal activity against Saprolegnia Sp. assessed as growth inhibition in sabouraud broth after 14 days; format: functional; method in brief: as §1
Phialophora verrucosa = test: Antifungal activity against Phialophora verrucosa assessed as growth inhibition in sabouraud broth after 14 days; format: functional; method in brief: as §1
[19] = system: Erysipelothrix rhusiopathiae; test: Antifungal activity against Erysipelothrix insidiosa assessed as growth inhibition in sabouraud broth after 14 days; format: functional; method in brief: as §1
[20] = system: Staphylococcus haemolyticus; test: Antifungal activity against Staphylococcus haemolyticus assessed as growth inhibition in sabouraud broth after 14 days; format: functional; method in brief: as §1
Streptococcus pyogenes = test: Antifungal activity against Streptococcus pyogenes assessed as growth inhibition in sabouraud broth after 14 days; format: functional; method in brief: as §1
Microsporum canis [21] = test: Antifungal activity against Microsporum canis assessed as growth inhibition in sabouraud broth after 14 days in presence of 10% inactivated bovine serum; format: functional; method in brief: as §1
[22] = system: Trichophyton mentagrophytes; test: Antifungal activity against Trichophyton mentagrophytes assessed as growth inhibition in sabouraud broth after 14 days in presence of 10% inactivated bovine serum; format: functional; method in brief: as §1

Row | SMILES | GI (Candida tropicalis [1]) | GI (Candida albicans [2]) | GI (Aspergillus fumigatus [3]) | GI (Sporothrix schenckii [4]) | GI (Microsporum canis [13]) | GI [14] | GI (Trichophyton rubrum) | GI (Cryptococcus neoformans) | GI (Candida tropicalis [15]) | GI (Candida albicans [16]) | GI (Aspergillus fumigatus [17]) | GI (Sporothrix schenckii [18]) | GI (Saprolegnia) | GI (Phialophora verrucosa) | GI [19] | GI [20] | GI (Streptococcus pyogenes) | GI (Microsporum canis [21]) | GI [22] | further results
1 | CC(=O)N1CCN(c2ccc(OCC3COC(Cn4ccnc4)(c4ccc(Cl)cc4Cl)O3)cc2)CC1 (racemic) [KETOCONAZOLE] | 0.1 µg/mL | 1 µg/mL | 10 µg/mL | 1 µg/mL | 10 µg/mL | 0.1 µg/mL | 1 µg/mL | 1 µg/mL | 1 µg/mL | 10 µg/mL | 100 µg/mL | 1 µg/mL | 1 µg/mL | 1 µg/mL | 10 µg/mL | 100 µg/mL | 10 µg/mL | 1 µg/mL | 0.1 µg/mL | Activity (Candida albicans [5]): Active; Activity (Candida albicans [6]): Active; Activity (Candida albicans [7]): 100%; Activity (Candida albicans [8]): inactive; Activity (Candida albicans [9]): Active; Activity (Candida albicans [10]): inactive; Activity (Candida albicans [11]): Active; Activity (Candida albicans [12]): Active; Activity (Coccidioides immitis): >60%
2 | Clc1ccc(COC(Cn2ccnc2)c2ccc(Cl)cc2Cl)c(Cl)c1 (configuration not stated) [MICONAZOLE] | >10 µg/mL | >10 µg/mL | >10 µg/mL | 10 µg/mL | 1 µg/mL | 0.01 µg/mL | 1 µg/mL | 1 µg/mL | 1 µg/mL | 10 µg/mL | 10 µg/mL | 1 µg/mL | 10 µg/mL | 100 µg/mL | 0.01 µg/mL | 10 µg/mL | 0.01 µg/mL | 10 µg/mL | 0.1 µg/mL | –
